In data set [1] the target is T1, Protein deacetylase HDAC6 (Homo sapiens) (UniProt Q9UBN7).
T1 sequence (whole entry): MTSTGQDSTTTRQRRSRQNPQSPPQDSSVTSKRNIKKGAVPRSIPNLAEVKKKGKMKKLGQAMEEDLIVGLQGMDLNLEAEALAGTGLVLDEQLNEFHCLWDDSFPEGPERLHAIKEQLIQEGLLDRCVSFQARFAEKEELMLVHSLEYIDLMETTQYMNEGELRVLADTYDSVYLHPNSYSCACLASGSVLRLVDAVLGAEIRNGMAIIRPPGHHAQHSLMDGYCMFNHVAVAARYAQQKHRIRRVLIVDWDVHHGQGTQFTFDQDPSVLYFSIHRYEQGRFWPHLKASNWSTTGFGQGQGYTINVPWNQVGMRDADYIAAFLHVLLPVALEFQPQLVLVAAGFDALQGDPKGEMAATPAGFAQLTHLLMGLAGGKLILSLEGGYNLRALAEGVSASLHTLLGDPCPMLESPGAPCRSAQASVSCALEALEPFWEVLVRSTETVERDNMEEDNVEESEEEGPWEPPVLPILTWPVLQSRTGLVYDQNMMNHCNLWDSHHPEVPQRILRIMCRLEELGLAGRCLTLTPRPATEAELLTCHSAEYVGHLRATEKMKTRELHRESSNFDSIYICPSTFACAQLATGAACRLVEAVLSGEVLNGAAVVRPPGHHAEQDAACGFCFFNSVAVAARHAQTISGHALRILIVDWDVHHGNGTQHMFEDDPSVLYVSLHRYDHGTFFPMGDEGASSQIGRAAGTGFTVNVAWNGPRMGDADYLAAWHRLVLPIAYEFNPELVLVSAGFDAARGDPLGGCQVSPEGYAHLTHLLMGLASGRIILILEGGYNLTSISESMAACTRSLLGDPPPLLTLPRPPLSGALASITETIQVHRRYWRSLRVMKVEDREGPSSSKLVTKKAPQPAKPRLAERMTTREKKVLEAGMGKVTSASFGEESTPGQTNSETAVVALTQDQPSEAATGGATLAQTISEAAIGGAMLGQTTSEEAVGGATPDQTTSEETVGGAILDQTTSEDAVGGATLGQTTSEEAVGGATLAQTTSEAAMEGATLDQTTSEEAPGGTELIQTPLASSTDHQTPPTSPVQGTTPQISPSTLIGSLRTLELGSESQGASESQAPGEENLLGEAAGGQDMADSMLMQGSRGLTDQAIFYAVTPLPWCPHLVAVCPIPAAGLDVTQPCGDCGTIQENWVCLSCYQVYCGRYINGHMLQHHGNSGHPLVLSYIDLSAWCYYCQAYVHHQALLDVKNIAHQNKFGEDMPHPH
The experiment in a line: Inhibition of recombinant full length HDAC6 (unknown origin) using Ac-peptide-AMC as substrate at 100 nM after 1 hr by fluorescence assay relative to control. In short, it runs like this:
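Full-length recombinant HDAC1 or HDAC6 was incubated with compound, trypsin and Ac-peptide-AMC substrate for 1 h at room temperature. Fluorescence was read at ex 355/em 460 nm. Inhibition was calculated against the DMSO vehicle control.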

A further data set has as its target Histone deacetylase 2 (Homo sapiens, UniProt Q92769). The experiment in a line: Inhibition of recombinant full length human HDAC2 expressed in sf9 insect cells using Ac-peptide-AMC as substrate after 1 hr by fluorescence assay. The class given is cell-based.
Another data set concerns the target Histone deacetylase 8 (Homo sapiens, UniProt Q9BY41). The experiment in a line: Inhibition of recombinant full length C-terminal His-tagged human HDAC8 expressed in baculovirus infected in Sf9 cells using Ac-peptide-AMC as substrate after 1 hr by fluorescence assay.
For another data set, the target named is Histone deacetylase 9 (Homo sapiens, UniProt Q9UKV0). Put plainly: Inhibition of recombinant C-terminal His-tagged human HDAC9 (604 to 1066 residues) expressed in baculovirus infected Sf9 cells using Ac-peptide-AMC as substrate after 1 hr by fluorescence assay.
Chain of Histone deacetylase 9 (Q9UKV0 whole entry, the tested form may be a part): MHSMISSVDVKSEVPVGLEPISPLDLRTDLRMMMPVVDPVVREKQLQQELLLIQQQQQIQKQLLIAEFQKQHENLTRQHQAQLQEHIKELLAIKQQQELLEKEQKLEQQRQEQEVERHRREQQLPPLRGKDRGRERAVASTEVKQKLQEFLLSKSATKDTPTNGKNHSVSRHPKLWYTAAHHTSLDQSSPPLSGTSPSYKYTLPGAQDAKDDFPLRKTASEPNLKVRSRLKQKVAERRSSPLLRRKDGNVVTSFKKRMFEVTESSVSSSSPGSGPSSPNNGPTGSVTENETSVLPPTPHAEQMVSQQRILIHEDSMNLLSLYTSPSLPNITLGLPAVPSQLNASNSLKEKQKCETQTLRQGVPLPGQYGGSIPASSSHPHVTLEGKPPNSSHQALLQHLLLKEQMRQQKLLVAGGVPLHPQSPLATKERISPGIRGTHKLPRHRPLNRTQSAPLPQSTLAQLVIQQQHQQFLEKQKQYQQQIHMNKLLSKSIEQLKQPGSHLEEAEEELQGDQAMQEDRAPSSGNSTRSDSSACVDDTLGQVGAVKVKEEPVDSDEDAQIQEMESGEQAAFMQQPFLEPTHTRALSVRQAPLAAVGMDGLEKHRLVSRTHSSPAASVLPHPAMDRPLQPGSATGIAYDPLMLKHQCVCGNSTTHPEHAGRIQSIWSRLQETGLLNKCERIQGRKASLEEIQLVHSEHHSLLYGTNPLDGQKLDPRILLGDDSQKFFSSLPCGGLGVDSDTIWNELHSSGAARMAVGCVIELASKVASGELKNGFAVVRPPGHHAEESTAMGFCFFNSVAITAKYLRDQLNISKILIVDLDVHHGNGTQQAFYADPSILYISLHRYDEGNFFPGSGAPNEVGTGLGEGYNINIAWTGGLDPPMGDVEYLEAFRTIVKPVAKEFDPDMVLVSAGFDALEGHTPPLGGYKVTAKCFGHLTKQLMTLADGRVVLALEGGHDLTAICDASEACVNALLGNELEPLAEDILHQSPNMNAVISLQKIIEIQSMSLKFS
A further data set deals with HCT-116. The experiment in a line: Antiproliferative activity against human HCT116 cells after 72 hrs by MTT assay. The class given is functional, cell-based. As to conditions: HCT-116, 72 h.
The subject of the next data set is SK-OV-3. Put plainly: Antiproliferative activity against human SKOV3 cells after 72 hrs by MTT assay. Particulars: SK-OV-3, 72 h. The class given is functional, cell-based.
A further data set has as its system HepG2. Put plainly: Antiproliferative activity against human HepG2 cells after 72 hrs by MTT assay. The class given is functional, cell-based. As to conditions: HepG2, 72 h.
The test system of a further data set is RPMI-8226. Put plainly: Antiproliferative activity against human RPMI8226 cells after 72 hrs by MTT assay. The class given is functional, cell-based. Particulars: RPMI-8226, 72 h.
The next data set concerns Raji. Put plainly: Antiproliferative activity against human Raji cells after 72 hrs by MTT assay. The class given is functional, cell-based.
Data set [2] concerns JeKo-1. The experiment in a line: Antiproliferative activity against human JeKo1 cells after 72 hrs by MTT assay. Particulars: JeKo-1, 72 h. The class given is functional, cell-based.
Data set [3] concerns JeKo-1. Put plainly: Cell cycle arrest in human JeKo1 cells assessed as accumulation at S phase at 10 nM after 24 hrs by propidium iodide staining based flow cytometric analysis (reference value: 26.13 %). The class given is functional.
Data set [4] in a line: Clearance in Sprague-Dawley rat at 5 mg/kg, iv measured upto 24 hrs by LC-MS/MS analysis. The class given is ADME, organism-based. Particulars: in vivo. In short, it runs like this: (§1)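 SD rats (200-250 g), six per time point, given 5 mg/kg as a tail-vein bolus or orally. Blood was taken by cardiac puncture before dosing and at 5, 15, 30, 45 min and 1, 2, 4, 6, 8, 10, 12 and 24 h. Plasma was spun at 4000 g for 15 min at 4 °C and stored at -80 °C. Analysis was LC-MS/MS with multiple-reaction monitoring, followed by noncompartmental analysis.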

Data set [5] is described as follows: Cmax in Sprague-Dawley rat at 5 mg/kg, iv measured upto 24 hrs by LC-MS/MS analysis. The class given is ADME, organism-based. Also on record: dose 5 mg/kg, route intravenous. Particulars: in vivo. An outline of the steps: as §1
A short description of data set [6]: Cmax in Sprague-Dawley rat at 5 mg/kg, po measured upto 24 hrs by LC-MS/MS analysis. The class given is ADME, organism-based. Also on record: dose 5 mg/kg, route oral. Particulars: in vivo. An outline of the steps:
as §1

Data set [7] is described as follows: Oral bioavailability in Sprague-Dawley rat at 5 mg/kg measured upto 24 hrs by LC-MS/MS analysis. The class given is ADME, organism-based. As to conditions: in vivo. An outline of the steps:
as §1

Another data set concerns Daudi. The experiment in a line: Antitumour activity against human Daudi cells xenografted in NOD/SCID mouse assessed as increase in acetylated H4 expression at 10 mg/kg, iv treated on day 1,3 and 5 per week by immunohistochemical analysis. The class given is functional, organism-based. In short, it runs like this:
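Daudi s.c. xenografts in female NOD/SCID mice (5–6 weeks) were randomized six per group at 100–200 mm3. Dosing was 10 mg/kg i.v. or 20 mg/kg p.o. in 8% HP-β-CD on days 1, 3 and 5 weekly. Tumors were collected at study end for immunohistochemistry, with comparison to the control group.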

Data set [8] in a line: Toxicity in NOD/SCID mouse xenografted with human Daudi cells assessed as abnormal behavior at 20 mg/kg, po treated on day 1,3 and 5 per week and measured for every 2 days. The class given is organism-based. As to conditions: in vivo, 48 h. In short, it runs like this: (§2)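 Female NOD/SCID mice (5–6 weeks) bearing s.c. Daudi xenografts, six per group. Dosing was 10 mg/kg i.v. or 20 mg/kg p.o. in 8% HP-β-CD on days 1, 3 and 5 weekly. Behaviour was observed, and organ tissues were collected at sacrifice for H&E staining.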

The nature of data set [9]: Toxicity in NOD/SCID mouse xenografted with human Daudi cells assessed as organ damage at 20 mg/kg, po treated on day 1,3 and 5 per week and measured for every 2 days by H and E staining based assay. The class given is organism-based. As to conditions: in vivo, 48 h. An outline of the steps:
as §2

The values that follow come from ChEMBL document CHEMBL4364248, “Discovery of 1,2,4-oxadiazole-Containing hydroxamic acid derivatives as histone deacetylase inhibitors potential application in cancer therapy” (Eur J Med Chem, 2019).

The source made the active and inactive calls. The calls are words filed in the database; no cut-off is given here.

Chain of Histone deacetylase 8 (Q9BY41 whole entry, the tested form may be a part): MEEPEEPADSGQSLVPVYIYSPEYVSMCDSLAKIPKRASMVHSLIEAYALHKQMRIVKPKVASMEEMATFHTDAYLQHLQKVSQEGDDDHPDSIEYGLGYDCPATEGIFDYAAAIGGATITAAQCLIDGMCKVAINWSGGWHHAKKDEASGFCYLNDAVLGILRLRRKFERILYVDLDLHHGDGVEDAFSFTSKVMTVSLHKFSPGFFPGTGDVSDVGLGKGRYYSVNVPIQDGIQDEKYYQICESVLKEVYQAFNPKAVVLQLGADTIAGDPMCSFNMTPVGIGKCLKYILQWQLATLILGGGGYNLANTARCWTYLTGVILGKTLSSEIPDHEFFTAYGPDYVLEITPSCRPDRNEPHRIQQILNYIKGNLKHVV
Chain of Histone deacetylase 2 (Q92769 whole entry): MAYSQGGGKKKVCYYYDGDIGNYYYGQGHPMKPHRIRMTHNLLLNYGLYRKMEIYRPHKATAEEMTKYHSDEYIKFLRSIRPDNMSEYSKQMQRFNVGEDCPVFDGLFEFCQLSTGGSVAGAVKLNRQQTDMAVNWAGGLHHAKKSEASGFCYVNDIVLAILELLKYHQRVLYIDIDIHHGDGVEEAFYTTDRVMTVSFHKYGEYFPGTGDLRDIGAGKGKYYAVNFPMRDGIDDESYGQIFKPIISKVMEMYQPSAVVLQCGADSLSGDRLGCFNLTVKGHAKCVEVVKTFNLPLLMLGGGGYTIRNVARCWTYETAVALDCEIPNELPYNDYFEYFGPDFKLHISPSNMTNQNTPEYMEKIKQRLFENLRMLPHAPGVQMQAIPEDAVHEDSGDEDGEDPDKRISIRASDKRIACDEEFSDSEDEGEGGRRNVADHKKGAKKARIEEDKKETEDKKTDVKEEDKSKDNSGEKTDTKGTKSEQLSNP

As for `Cc1ccc(CN2CCC(c3noc(CN(C)c4ncc(C(=O)NO)cn4)n3)CC2)cc1`, the inhibition in data set [1] was 71%. Besides, the IC50 at Histone deacetylase 2 was 3.6 nM; at Histone deacetylase 8, 260 nM; at Histone deacetylase 9 it was 441 nM; in the data set on HCT-116, 16 nM; in the data set on SK-OV-3, 20.5 nM; in the data set on HepG2, 13 nM. Also, the half-inhibitory concentration (IC50) in the data set on RPMI-8226 stood at 15.6 nM; in the data set with Raji, 12.1 nM; in the data set on JeKo-1 [2], 7.2 nM. Besides, the figures for the Activity (in the data set with JeKo-1 [3]; in data set [8]; in data set [9]) were 24%, “Non-Toxic” and “Non-Toxic”, respectively. Moreover, the clearance in data set [4] was 198 mL/min/kg. In addition, the Cmax is 955 ng/mL in data set [5] and 241 ng/mL in data set [6]. This compound also came in with a bioavailability in data set [7] of 53.5%. In addition, the outcome in the data set on Daudi was Active.
